# High-throughput results deposited in PubChem BioAssay by Johns Hopkins Ion Channel Center.
# Sampled rows, rich in hits. Any-hit rate of the full collection: about 3.7%.
# Kir21 inh = inhibitors of mouse Kir2.1 inward-rectifier potassium channel; HEK293-Kir2.1, FluxOR thallium flux fluorescence; stronger effect = lower value; B-score at 10 µM; 310,000 compounds, 0.85% hits;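 active = fluorescence ratio B-score at or below minus 3 SD of library scores, with starting-brightness B-score within 2 SD, cut at about -4.2 in these data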;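 also: channel flux triggered by added potassium and thallium sulfate stimulus; B-score of peak minus minimum fluorescence over baseline after thallium stimulus; more negative B-score means stronger Kir2.1 block with less thallium influx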
# KCNQ1 block = inhibitors of human KCNQ1 channel, primary screen, cell-based, thallium flux, high-throughput; Potassium voltage-gated channel subfamily KQT member 1 (Homo sapiens), P51787; CHO-K1 KCNQ1, FluxOR thallium flux fluorescence; stronger effect = higher value; B-score at 10 µM; 310,000 compounds, 1.3% hits;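 active = compounds whose thallium flux B-score, printed positive for inhibition, exceeds three library SD while starting fluorescence stays within three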;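 also: channel opened by potassium depolarization with thallium stimulus after 20 min compound exposure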
# hERG protect = hERG rescue from dofetilide block, primary screen, cell-based, CHO-hERG, FluxOR thallium flux, dofetilide IC70 | Voltage-gated inwardly rectifying potassium channel KCNH2 (Homo sapiens), Q12809 | 310,000 compounds, 0.51% hits | dofetilide IC70 present | activation (rescue from dofetilide block), less the hit threshold, % at 10 µM;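 active = activation above the mean of controls blocked by dofetilide plus 5 SD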;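 also: thallium influx through hERG after potassium depolarization seen as dye fluorescence rise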
# Target sequence (Q12809 whole entry, looked up): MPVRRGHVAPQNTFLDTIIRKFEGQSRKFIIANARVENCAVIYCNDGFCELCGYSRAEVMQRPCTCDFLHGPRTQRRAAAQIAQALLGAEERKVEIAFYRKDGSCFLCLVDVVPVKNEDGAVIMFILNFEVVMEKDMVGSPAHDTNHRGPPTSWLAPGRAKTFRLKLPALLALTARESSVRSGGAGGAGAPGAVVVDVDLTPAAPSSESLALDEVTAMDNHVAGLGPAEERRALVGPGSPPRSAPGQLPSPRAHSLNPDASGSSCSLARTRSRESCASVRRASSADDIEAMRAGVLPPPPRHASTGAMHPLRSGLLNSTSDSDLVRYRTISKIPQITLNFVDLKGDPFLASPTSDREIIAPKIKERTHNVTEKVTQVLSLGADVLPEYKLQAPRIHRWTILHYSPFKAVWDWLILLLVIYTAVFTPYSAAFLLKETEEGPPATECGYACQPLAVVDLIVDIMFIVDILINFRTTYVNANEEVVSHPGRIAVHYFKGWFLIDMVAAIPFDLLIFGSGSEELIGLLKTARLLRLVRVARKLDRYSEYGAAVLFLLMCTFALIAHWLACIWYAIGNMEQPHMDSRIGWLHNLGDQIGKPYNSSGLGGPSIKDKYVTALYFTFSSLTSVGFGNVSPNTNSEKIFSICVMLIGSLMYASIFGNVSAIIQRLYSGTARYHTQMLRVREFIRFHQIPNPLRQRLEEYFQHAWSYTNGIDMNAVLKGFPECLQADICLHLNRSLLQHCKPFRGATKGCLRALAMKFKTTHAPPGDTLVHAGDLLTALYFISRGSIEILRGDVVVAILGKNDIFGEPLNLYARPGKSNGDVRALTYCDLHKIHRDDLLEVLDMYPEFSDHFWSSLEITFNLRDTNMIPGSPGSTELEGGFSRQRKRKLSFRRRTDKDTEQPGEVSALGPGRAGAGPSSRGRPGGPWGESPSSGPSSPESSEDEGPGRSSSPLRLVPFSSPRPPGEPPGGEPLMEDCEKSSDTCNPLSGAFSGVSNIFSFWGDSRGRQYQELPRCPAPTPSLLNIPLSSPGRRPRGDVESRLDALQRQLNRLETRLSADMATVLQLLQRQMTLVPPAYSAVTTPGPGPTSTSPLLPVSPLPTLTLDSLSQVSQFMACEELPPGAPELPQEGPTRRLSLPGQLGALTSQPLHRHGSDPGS
# KCNK9 block = KCNK9 potassium channel inhibitors, primary screen, HEK293 cells, thallium flux | Potassium channel subfamily K member 9 (Homo sapiens), Q9NPC2 | FluxOR thallium flux fluorescence; stronger effect = lower value | B-score at 10 µM | 310,000 compounds, 1.2% hits;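 active = ratio B-score over 3 SD below the library mean, with starting fluorescence within 5 SD of its mean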;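 also: negative B-score means less thallium flux so channel inhibition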
# KCNQ1 act = potentiators or activators of KCNQ1 channel, primary screen, cell-based, thallium flux, high-throughput. Potassium voltage-gated channel subfamily KQT member 1 (Homo sapiens), P51787. CHO-K1 KCNQ1, thallium flux FluxOR fluorescence; stronger effect = higher value. B-score at 10 µM. 310,000 compounds, 0.35% hits. AID 2648, 2010;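 active = fluorescence ratio B-score, a plate-corrected score, at least three library SD, with initial intensity B-score within 5 SD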
#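 Doses: Single concentration per compound, DMSO matched to controls | Test system: KCNQ1-transfected CHO-K1 cells | Timing: 90 min dye loading and 20 min compound exposure, both at room temperature | Measured by: Kinetic FluxOR thallium fluorescence, 10-s 1-Hz baseline, 110-s post-stimulus read | Medium: Assay buffer with matched DMSO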
# KCNK3 block = human KCNK3 channel inhibitors, primary screen, CHO cells, FluxOR thallium flux, B-score; B-score at 10 µM; Potassium channel subfamily K member 3 (Homo sapiens), O14649; FluxOR fluorescence; stronger effect = lower value; 340,000 compounds, 0.84% hits;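 active = B-score under library mean minus 4 SD, starting fluorescence ratio at most library mean plus 5 SD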;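 also: more negative B-score means stronger inhibition of thallium flux through KCNK3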
# KCNK9 block conf = KCNK9 potassium channel inhibitors, confirmation, HEK293 cells, thallium flux, duplicate | 4,900 compounds, 43% hits | AID 492992, 2010 | FluxOR thallium flux fluorescence | shares compounds with KCNK9 block | inhibition, % at 10 µM;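 active = thallium signal inhibited by more than 5 SD of the compound-free buffer control wells, on both duplicate plates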;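 also: 0% = assay buffer control wells without compound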
# Kir21 sel = mouse Kir2.1 channel inhibition, confirmation, selectivity assay for KCNK9 modulator project, cell-based, HEK293, thallium flux | shares compounds with KCNK9 block | Kir2.1 cells, FluxOR thallium flux fluorescence | inhibition, % at 10 µM | 4,900 compounds, 4% hits;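 active = thallium signal drop more than 5 SD beyond the mean of the no-compound control wells, seen in both duplicate plates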;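 also: signal is fluorescence rise after thallium addition divided by baseline fluorescence; plate controls were assay buffer only for no effect and full block by chlorpromazine control for full effect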
# KCNK9 uninduced = thallium flux in non-induced HEK293 cells, confirmation, counter-screen for KCNK9 inhibitor project, cell-based, second counter screen, non-induced KCNK9-HEK293; shares compounds with KCNK9 block; FluxOR thallium flux; inhibition, % at 10 µM; 4,900 compounds, 40% hits; AID 492997, 2010;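 active = thallium signal drop beyond 5 SD of the untreated control mean, on both duplicate plates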;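 also: plate controls were buffer only IC0 wells for no effect and SID17386958 at its maximal inhibitory level for full effect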
# KCNK3 inh conf = retest of human KCNK3 channel inhibitors, confirmation, CHO cells, FluxOR thallium flux, triplicate. shares compounds with KCNK3 block. FluxOR fluorescence; 0% buffer, 100% carvedilol maximal block. ratio percent of control, % at 10 µM. 2,400 compounds, 99% hits;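 active = ratio percent of control, averaged over triplicates, above buffer control mean plus 5 SD, cut at about 64% in these data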;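 also: ratio is the fluorescence rise from min to max over baseline after thallium stimulus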
# KCNK3 uninduced = thallium flux inhibition in non-induced cells, primary screen, counter-screen for KCNK3 inhibitor project, cell-based, non-induced KCNK3 line, FluxOR thallium, triplicate; shares compounds with KCNK3 block; non-induced KCNK3 parental cells; stronger effect = lower value; thallium flux ratio (lower = more inhibition) at 10 µM; 2,400 compounds, 40% hits;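 active = thallium flux ratio, averaged over three wells, more than 5 SD below the buffer control mean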;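 also: host cells are CHO cells without KCNK3 induction; ratio is peak minus trough fluorescence over baseline then normalized to buffer controls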
# * = called active by the depositor; i = inactive; . = not tested or not shown.
SMILES,Kir21 inh,KCNQ1 block,hERG protect,KCNK9 block,KCNQ1 act,KCNK3 block,KCNK9 block conf,Kir21 sel,KCNK9 uninduced,KCNK3 inh conf,KCNK3 uninduced
COc1ccccc1NC(=O)C(=O)NCC(c1ccco1)N1CCc2ccccc2C1 (configuration not stated),1.21,i,-6.4,i,i,i,i,i,i,.,.
CCCn1c(=O)c(C(=O)Nc2ccccc2C(=O)OCC)c(O)c2ccccc21,-0.19,i,-10.8,-9.16*,i,-8.87*,53.5%*,i,37.5%*,91.7*,i
Cc1ccc2c(CN(C)Cc3ccc(Cl)cc3)cc(=O)oc2c1,0.8,i,-8.9,-11.5*,i,-15.9*,37.5%*,i,43.5%*,94.3*,i
COc1ccc(-c2cc(C(=O)N(C)Cc3cccc(OC)c3OC)c3ccccc3n2)cc1OC,1.64,i,-12.3,i,i,i,.,.,.,.,.
CN(C)/C=C1/N=C(c2ccccc2)OC1=O,0.1,i,-2.7,i,i,i,.,.,.,.,.
Cc1cccc(C)c1OC(=O)CN1C(=O)c2ccccc2C1=O,0.17,i,2.8,i,i,i,.,.,.,.,.
CCCCCCN1CC(=O)N2Cc3[nH]c4ccccc4c3C[C@H]2C1=O,-1.08,i,-4.4,i,i,i,.,.,.,.,.
COc1ccc(OCc2n(CC(=O)OC3CC(C)CCC3C(C)C)c3ccccc3[n+]2C)cc1 (configuration not stated),-9.86*,10*,-36.7,-13.8*,i,-10.5*,69.5%*,79.0%*,i,111.7*,i
CCC(=O)Nc1cccc(C(=O)/C=C/c2cc(Br)ccc2OC)c1,-0.51,i,-9.6,-10.2*,i,-9.3*,37.5%*,i,30.5%*,138.0*,i
O=C(Nc1nc(-c2ccccc2)cs1)c1cccs1,0.05,i,-13.2,i,i,i,.,.,.,.,.
O=C(CCCSc1nnc(SCCCC(=O)c2ccc(F)cc2)s1)c1ccc(F)cc1,-0.2,i,-17.8,i,i,-10.7*,i,i,i,100.0*,i
CCOC(=O)c1ccc(Oc2nc(SC)nc(N(C)C)n2)cc1,1.17,i,-3.1,-8.8*,i,-9.81*,48.0%*,i,42.5%*,102.7*,i
O=C(N/N=C/c1ccccc1)c1sccc1OCc1ccc(F)cc1,0.33,i,-9.7,-15.2*,i,-9.5*,65.0%*,i,41.0%*,108.7*,i
Brc1ccc(CNc2cc3c(cc2Br)OCCO3)cc1,1.68,i,-3.4,-9.13*,i,i,28.5%*,i,42.0%*,103.3*,i
CCc1ccc(OCC(=O)NNC(=O)c2cc(S(=O)(=O)N(C)C)ccc2N2CCCC2)cc1,1.81,i,-9.8,i,i,i,i,i,i,.,.
CCc1noc(C)c1C(=O)N1CCC(CCC(=O)Nc2cccc(OC)c2)CC1,0,i,-3.9,i,i,i,.,.,.,.,.
CCOC(=O)C1CCN(Cc2coc3c(Cl)cc(Cl)cc3c2=O)CC1,-1.23,i,-10.4,i,i,i,i,i,i,.,.
Cc1ccc2c(CN(C)Cc3ccccc3)cc(=O)oc2c1C,-1.3,i,-6.4,i,i,-9.35*,i,i,i,92.0*,i
Cc1ccc(/C=C2\S/C(=N/S(=O)(=O)c3cccs3)NC2=O)cc1,0.82,i,-11.9,i,i,i,i,i,i,.,.
CC(C)(C)NS(=O)(=O)c1ccc(NC(=S)NC(=O)C2CCC2)cc1,0.71,i,-5.2,i,i,i,.,.,.,.,.
CC1=CC2=NC(=O)/C(=C\c3cccn3CCOc3ccccc3C)C(=N)N2O1,1.8,i,-5.6,i,i,-8.87*,.,.,.,115.0*,0.16*
CCCN(CCC)C(=O)CSc1nc2ccccc2c(=O)n1CC1COc2ccccc2O1 (configuration not stated),-2.63,i,-7.9,i,i,i,i,i,i,.,.
O=C(Nc1ccccc1N1CCN(c2ccc(F)cc2)CC1)c1ccccc1,-1.54,i,-3.8,-10.3*,i,-13.9*,i,i,29.0%*,124.7*,0.148*
CC(C)OC(=O)CSc1nc(Cc2ccccc2)nc2ccccc12,-0.52,i,-24.2,-15.4*,i,-10.7*,57.5%*,35.5%*,38.0%*,96.7*,i
CCCn1c(/C=C/c2ccccc2)nc2ccccc21,-1.29,i,-13.4,i,i,i,.,.,.,.,.
CC(C)Oc1ccc(C(=O)NCCCNC(=O)c2ccccn2)cc1,-0.29,i,-3.0,i,i,i,.,.,.,.,.
Cc1ccc(C)c(NC(=O)CSc2nncn2C)c1,0,i,-9.2,i,i,i,.,.,.,.,.
